{
  "source": "paper PMC11564230",
  "about": "(Clinical Drug Investigation, 2024)",
  "key": {"[1]": {"experiment": "Clinical single-dose pharmacokinetics of insulin icodec in serum", "type": "in vivo, human", "conditions": "T2DM, single s.c. dose 175 U icodec", "outline": "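T2DM adults (18–64 y, metformin ± one OAD, 80–120 kg, HbA1c 6.0–8.5%) in a randomised, double-blind, three-period crossover. Single s.c. dose of 700 U/mL product; washout 6–9 weeks. Serum sampled pre-dose to 840 h, clotted 30 min at RT, spun 1500g 10 min 4 °C, stored −20 °C; validated LOCI. Log Cmax fitted by linear model (treatment, period, participant fixed); tmax descriptive.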"}, "[2]": {"experiment": "Safety in the clinical study", "type": "in vivo, human", "conditions": "for AEs of severity Mild, % / AEs of severity Moderate, % / AEs of severity Severe, % / AEs with outcome Recovered/resolved, % / AEs with outcome Recovering/resolving, % / AEs with relationship to study product Possible, % / AEs with relationship to study product Probable, % / AEs with relationship to study product Unlikely, % / Decreased appetite, % / Gastrointestinal disorders (SOC), % / General disorders and administration site conditions (SOC), % / Headache, % / Metabolism and nutrition disorders (SOC), % / Nausea, % / Nervous system disorders (SOC), % / Serious AEs, % / Vomiting, % / Treatment emergent AEs, %: percent of individuals; for Overall tolerability in the clinical study: T2DM", "outline": "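Adverse events and hypoglycaemia recorded continuously; treatment-emergent if from dosing to 35 days post-dose. Hypoglycaemia was BG-confirmed (BG < 2.8 mmol/L, i.e. PG < 3.1 mmol/L) or severe (needing assistance). Antibody samples taken pre-dose and at days 14, 28 and 35; validated assays. Anti-icodec-positive samples tested for human insulin cross-reactivity. Descriptive statistics.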"}, "[3]": {"conditions": "insulin-naïve T2DM, phase 3 ONWARDS 1 and 3; cited from earlier work"}, "[4]": {"experiment": "Clinical single-dose pharmacokinetics of semaglutide in plasma", "type": "in vivo, human", "conditions": "T2DM, single s.c. dose 0.5 mg semaglutide", "outline": "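Same crossover design in T2DM adults: single s.c. dose of 1 mg/mL (243 nmol/mL) product, 6–9 week washout. EDTA plasma drawn pre-dose to 840 h (35 days), kept on ice 10 min, spun 1500g 10 min 4 °C, stored −20 °C. Measured by validated LC-MS/MS. Log-transformed Cmax analysed by linear normal model with treatment, period and participant as fixed effects.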"}, "[5]": {"conditions": "number of events, treatment emergent"}},
  "data": [
    {"compound": "insulin icodec", "values": [
      {"measurement": "Maximum concentration after single dose (Cmax,SD,Icodec), LS mean", "setting": "[1]; serum, LS mean, N 30/28", "result": 95, "unit": "nM"},
      {"measurement": "Median time to maximum icodec concentration after single dose (tmax,SD,Icodec)", "setting": "[1]; median", "result": 24, "unit": "h"},
      {"measurement": "Treatment-emergent BG confirmed hypoglycaemic episodes", "setting": "[2]; BG < 2.8 mmol/L, PG < 3.1 mmol/L, single s.c. dose, until 35 days after dose", "result": "three"},
      {"measurement": "Participants positive for anti-icodec antibodies at least once during the study", "setting": "[2]; assessed following IcoSema and icodec administration", "result": 13, "unit": "participants"},
      {"measurement": "AEs of severity Mild, E", "setting": "[2]; [5]", "result": 23},
      {"measurement": "AEs of severity Moderate, E", "setting": "[2]; [5]", "result": 6},
      {"measurement": "AEs of severity Severe, E", "setting": "[2]; [5]", "result": 1},
      {"measurement": "AEs with outcome Recovered/resolved, E", "setting": "[2]; [5]", "result": 30},
      {"measurement": "AEs with outcome Recovering/resolving, E", "setting": "[2]; [5]", "result": 0},
      {"measurement": "AEs with relationship to study product Possible, E", "setting": "[2]; [5]", "result": 14},
      {"measurement": "AEs with relationship to study product Probable, E", "setting": "[2]; [5]", "result": 4},
      {"measurement": "AEs with relationship to study product Unlikely, E", "setting": "[2]; [5]", "result": 12},
      {"measurement": "Decreased appetite, E", "setting": "[2]; [5]", "result": 3},
      {"measurement": "Gastrointestinal disorders (SOC), E", "setting": "[2]; [5]", "result": 5},
      {"measurement": "General disorders and administration site conditions (SOC), E", "setting": "[2]; [5]", "result": 2},
      {"measurement": "Headache, E", "setting": "[2]; [5]", "result": 5},
      {"measurement": "Metabolism and nutrition disorders (SOC), E", "setting": "[2]; [5]", "result": 3},
      {"measurement": "Nausea, E", "setting": "[2]; [5]", "result": 0},
      {"measurement": "Nervous system disorders (SOC), E", "setting": "[2]; [5]", "result": 5},
      {"measurement": "Serious AEs, E", "setting": "[2]; [5]", "result": 1},
      {"measurement": "Vomiting, E", "setting": "[2]; [5]", "result": 0},
      {"measurement": "Treatment emergent AEs, E", "setting": "[2]; number of events, until 35 days after dosing", "result": 30},
      {"measurement": "Participants positive for anti-icodec antibodies cross-reacting to human insulin at least once", "setting": "[2]; of the anti-icodec antibody positive participants", "result": 12, "unit": "participants"},
      {"measurement": "AEs of severity Mild, %", "setting": "[2]; treatment emergent", "result": "(42.9) %"},
      {"measurement": "AEs of severity Moderate, %", "setting": "[2]; treatment emergent", "result": "(17.9) %"},
      {"measurement": "AEs of severity Severe, %", "setting": "[2]; treatment emergent", "result": "(3.6) %"},
      {"measurement": "AEs with outcome Recovered/resolved, %", "setting": "[2]; treatment emergent", "result": "(53.6) %"},
      {"measurement": "AEs with outcome Recovering/resolving, %", "setting": "[2]; treatment emergent", "result": "(0.0) %"},
      {"measurement": "AEs with relationship to study product Possible, %", "setting": "[2]; treatment emergent", "result": "(28.6) %"},
      {"measurement": "AEs with relationship to study product Probable, %", "setting": "[2]; treatment emergent", "result": "(10.7) %"},
      {"measurement": "AEs with relationship to study product Unlikely, %", "setting": "[2]; treatment emergent", "result": "(32.1) %"},
      {"measurement": "Decreased appetite, %", "setting": "[2]; treatment emergent", "result": "(10.7) %"},
      {"measurement": "Gastrointestinal disorders (SOC), %", "setting": "[2]; treatment emergent", "result": "(14.3) %"},
      {"measurement": "General disorders and administration site conditions (SOC), %", "setting": "[2]; treatment emergent", "result": "(7.1) %"},
      {"measurement": "Headache, %", "setting": "[2]; treatment emergent", "result": "(14.3) %"},
      {"measurement": "Metabolism and nutrition disorders (SOC), %", "setting": "[2]; treatment emergent", "result": "(10.7) %"},
      {"measurement": "Nausea, %", "setting": "[2]; treatment emergent", "result": "(0.0) %"},
      {"measurement": "Nervous system disorders (SOC), %", "setting": "[2]; treatment emergent", "result": "(14.3) %"},
      {"measurement": "Serious AEs, %", "setting": "[2]; treatment emergent", "result": "(3.6) %"},
      {"measurement": "Vomiting, %", "setting": "[2]; treatment emergent", "result": "(0.0) %"},
      {"measurement": "Treatment emergent AEs, %", "setting": "[2]; until 35 days after dosing", "result": "(53.6) %"},
      {"measurement": "Overall tolerability in the clinical study", "setting": "[2]; single s.c. dose", "result": "well-tolerated"},
      {"measurement": "Rate of clinically significant or severe hypoglycaemia", "setting": "[3]", "result": "< 1 episode per patient-year of exposure"}
    ]},
    {"compound": "insulin degludec", "values": [
      {"measurement": "Rate of clinically significant or severe hypoglycaemia", "setting": "[3]", "result": "< 1 episode per patient-year of exposure"}
    ]},
    {"compound": "CC[C@H](C)[C@H](NC(=O)[C@H](Cc1ccccc1)NC(=O)[C@H](CCC(=O)O)NC(=O)[C@H](CCCCNC(=O)COCCOCCNC(=O)COCCOCCNC(=O)CC[C@H](NC(=O)CCCCCCCCCCCCCCCCC(=O)O)C(=O)O)NC(=O)[C@H](C)NC(=O)[C@H](C)NC(=O)[C@H](CCC(N)=O)NC(=O)CNC(=O)[C@H](CCC(=O)O)NC(=O)[C@H](CC(C)C)NC(=O)[C@H](Cc1ccc(O)cc1)NC(=O)[C@H](CO)NC(=O)[C@H](CO)NC(=O)[C@@H](NC(=O)[C@H](CC(=O)O)NC(=O)[C@H](CO)NC(=O)[C@@H](NC(=O)[C@H](Cc1ccccc1)NC(=O)[C@@H](NC(=O)CNC(=O)[C@H](CCC(=O)O)NC(=O)C(C)(C)NC(=O)[C@@H](N)Cc1cnc[nH]1)[C@@H](C)O)[C@@H](C)O)C(C)C)C(=O)N[C@@H](C)C(=O)N[C@@H](Cc1c[nH]c2ccccc12)C(=O)N[C@@H](CC(C)C)C(=O)N[C@H](C(=O)N[C@@H](CCCNC(=N)N)C(=O)NCC(=O)N[C@@H](CCCNC(=N)N)C(=O)NCC(=O)O)C(C)C", "note": "[Semaglutide, semaglutide]", "values": [
      {"measurement": "Maximum concentration after single dose (Cmax,SD,Semaglutide), LS mean", "setting": "[4]; plasma, LS mean, N 30/28", "result": 8, "unit": "nM"},
      {"measurement": "Median time to maximum semaglutide concentration after single dose (tmax,SD,Semaglutide)", "setting": "[4]; median", "result": 84, "unit": "h"},
      {"measurement": "Participants positive for anti-semaglutide antibodies", "setting": "[2]; assessed following IcoSema administration", "result": "No participants were positive"},
      {"measurement": "AEs of severity Mild, %", "setting": "[2]; treatment emergent", "result": "(57.1) %"},
      {"measurement": "AEs of severity Moderate, %", "setting": "[2]; treatment emergent", "result": "(17.9) %"},
      {"measurement": "AEs of severity Severe, %", "setting": "[2]; treatment emergent", "result": "(0.0) %"},
      {"measurement": "AEs with outcome Recovered/resolved, %", "setting": "[2]; treatment emergent", "result": "(60.7) %"},
      {"measurement": "AEs with outcome Recovering/resolving, %", "setting": "[2]; treatment emergent", "result": "(0.0) %"},
      {"measurement": "AEs with relationship to study product Possible, %", "setting": "[2]; treatment emergent", "result": "(28.6) %"},
      {"measurement": "AEs with relationship to study product Probable, %", "setting": "[2]; treatment emergent", "result": "(42.9) %"},
      {"measurement": "AEs with relationship to study product Unlikely, %", "setting": "[2]; treatment emergent", "result": "(21.4) %"},
      {"measurement": "Decreased appetite, %", "setting": "[2]; treatment emergent", "result": "(17.9) %"},
      {"measurement": "Gastrointestinal disorders (SOC), %", "setting": "[2]; treatment emergent", "result": "(42.9) %"},
      {"measurement": "General disorders and administration site conditions (SOC), %", "setting": "[2]; treatment emergent", "result": "(14.3) %"},
      {"measurement": "Headache, %", "setting": "[2]; treatment emergent", "result": "(7.1) %"},
      {"measurement": "Metabolism and nutrition disorders (SOC), %", "setting": "[2]; treatment emergent", "result": "(21.4) %"},
      {"measurement": "Nausea, %", "setting": "[2]; treatment emergent", "result": "(21.4) %"},
      {"measurement": "Nervous system disorders (SOC), %", "setting": "[2]; treatment emergent", "result": "(17.9) %"},
      {"measurement": "Serious AEs, %", "setting": "[2]; treatment emergent", "result": "(0.0) %"},
      {"measurement": "Vomiting, %", "setting": "[2]; treatment emergent", "result": "(7.1) %"},
      {"measurement": "Treatment emergent AEs, %", "setting": "[2]; until 35 days after dosing", "result": "(60.7) %"},
      {"measurement": "Overall tolerability in the clinical study", "setting": "[2]; single s.c. dose", "result": "well-tolerated"}
    ]}
  ]
}
